From ChEMBL document CHEMBL1135589, “Refinement and evaluation of a pharmacophore model for flavone derivatives binding to the benzodiazepine site of the GABA(A) receptor” (J Med Chem, 2002)

Each compound was assayed against GABA-A receptor; anion channel (assay: Ability to inhibit [3H]-Ro- 15-1788 binding to Gamma-aminobutyric acid A receptor alpha in vitro in rat cortical membranes).
Format: cell membranes
Summary of the method: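 Cortex from male Wistar rats (150–200 g) homogenized in 30 mM Tris-HCl pH 7.4, washed, incubated 30 min at 37 °C to remove endogenous GABA, stored frozen. Nonspecific binding defined with 1 μM clonazepam. Filtration on GF/C, scintillation counting; IC50 from single-concentration inhibition formula.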

SMILES	Ki [nM]
COC(=O)c1cc(C(=O)OC)cc(-c2cc(=O)c3cc(C)ccc3o2)c1	> 1600
CC(C)c1ccc2oc(-c3ccccc3)cc(=O)c2c1	720
CCC(CC)COc1cccc(-c2cc(=O)c3cc(C)ccc3o2)c1	1000
CCCCOc1cccc(-c2cc(=O)c3cc(C)ccc3o2)c1	710
Cc1ccc2oc(-c3ccccc3N)cc(=O)c2c1	700
COC(=O)c1cc(-c2cc(=O)c3cc(C)ccc3o2)cc([N+](=O)[O-])c1	> 2100
COc1ccc(C)cc1-c1cc(=O)c2cc(C)ccc2o1	> 1500
CCOC(=O)c1cc(N)cc(-c2cc(=O)c3cc(C)ccc3o2)c1	3600
Cc1ccc2oc(-c3cc(O)cc(C(=O)O)c3)cc(=O)c2c1	> 1600
Cc1ccc2oc(-c3cccc(N)c3)cc(=O)c2c1	1200
COc1cccc(-c2cc(=O)c3cc(C)ccc3o2)c1	99
COC(=O)c1cc(N)cc(-c2cc(=O)c3cc(C)ccc3o2)c1	> 1900
Cc1ccc2oc(-c3cccnc3)cc(=O)c2c1	130
CCCc1ccc2oc(-c3ccccc3)cc(=O)c2c1	480
Cc1ccc2oc(-c3cccc(C(F)(F)F)c3)cc(=O)c2c1	9.8
CCc1ccc2oc(-c3ccccc3)cc(=O)c2c1	180
Cc1ccc2oc(-c3cccc(O)c3)cc(=O)c2c1	390
Cc1ccc2oc(-c3cc(C(=O)O)cc([N+](=O)[O-])c3)cc(=O)c2c1	> 1700
Cc1ccc2oc(-c3ccc(N)cc3)cc(=O)c2c1	2600
Cc1ccc2oc(-c3cc(Br)ccc3O)cc(=O)c2c1	0.9

SMILES	Ki [nM]
Cc1ccc2oc(-c3cc(C(=O)O)cc(C(=O)O)c3)cc(=O)c2c1	> 1600
Cc1ccc2oc(-c3cc(CO)cc(CO)c3)cc(=O)c2c1	> 1500
COc1ccc(Br)cc1-c1cc(=O)c2cc(C)ccc2o1	> 1500
Cc1cccc2c(=O)cc(-c3ccccc3)oc12	> 1700
COC(=O)c1cc(CO)cc(-c2cc(=O)c3cc(C)ccc3o2)c1	> 1500
Cc1ccc2oc(-c3ccccc3)cc(=O)c2c1 [6-METHYLFLAVONE]	180
Cc1ccc2oc(-c3cccc(C(=O)O)c3)cc(=O)c2c1	> 1700
COC(=O)c1cc(OC)cc(-c2cc(=O)c3cc(C)ccc3o2)c1	3000
COc1cc(CO)cc(-c2cc(=O)c3cc(C)ccc3o2)c1	> 1600
CCC(CC)COC(=O)c1cccc(-c2cc(=O)c3cc(C)ccc3o2)c1	610
COc1cc(C(=O)O)cc(-c2cc(=O)c3cc(C)ccc3o2)c1	> 1600
Cc1ccc2oc(-c3ccccc3O)cc(=O)c2c1	6.2
Cc1ccc2oc(-c3cccc(C(=O)OC(C)C)c3)cc(=O)c2c1	180
Cc1ccc2oc(-c3cccc(Br)c3)cc(=O)c2c1	12
COC(=O)c1cc(O)cc(-c2cc(=O)c3cc(C)ccc3o2)c1	> 1600
Cc1ccc2oc(-c3ccc(C)c(C)c3)cc(=O)c2c1	> 1700
COc1ccccc1-c1cc(=O)c2cc(C)ccc2o1	820
COC(=O)c1cccc(-c2cc(=O)c3cc(C)ccc3o2)c1	220
Cc1cc(C)cc(-c2cc(=O)c3cc(C)ccc3o2)c1	> 1500
Cc1ccc(O)c(-c2cc(=O)c3cc(C)ccc3o2)c1	7.8
